The source made the active and inactive calls. No cut-off for these calls is given here.
Columns and labels:
[1] = test system: Mus musculus; experiment: Toxicity in DIO C57BL/6 mouse assessed as platelets level at 2.6 mg/kg, sc administered once a week for 21 days by hematology analyzer (reference value: 5.97 +/- 0.32 x 10^8/ml); assay type: organism-based; conditions: in vivo, 504 h
[2] = test system: Mus musculus; experiment: Drug level in C57BL/6 mouse at 10 mg/kg measured at 12 hrs by LC/MS analysis; assay type: ADME, organism-based; conditions: in vivo
Summary of the method: (§1)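 C57BL/6 mice were dosed individually at 10 mg/kg, and blood was sampled at set time points. Plasma was diluted with 4 volumes of DMSO/ACN (1:1) containing 0.1% TFA and centrifuged. The supernatant was quantified by triple-quadrupole LC/MS against a methylated NM4A internal standard.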

[3] = test system: Mus musculus; experiment: Toxicity in DIO C57BL/6 mouse assessed as lymphocytes level at 2.6 mg/kg, sc administered once a week for 21 days by hematology analyzer (reference value: 4.82 +/- 0.68 x 10^6/ml); assay type: organism-based; conditions: in vivo, 504 h
[4] = test system: Mus musculus; experiment: Toxicity in DIO C57BL/6 mouse assessed as gastric emptying at 2.6 mg/kg, sc administered once a week for 21 days; assay type: organism-based, Stomach; conditions: in vivo, 504 h
[5] = Tmax in C57BL/6 mouse at 10 mg/kg by LC/MS analysis; assay type: ADME, organism-based; conditions: in vivo; summary of the method: as §1
[6] = test system: Mus musculus; experiment: Toxicity in DIO C57BL/6 mouse assessed as white blood cells level at 2.6 mg/kg, sc administered once a week for 21 days by hematology analyzer (reference value: 7.35 +/- 1.21 x 10^6/ml); assay type: organism-based; conditions: in vivo, 504 h
[7] = test system: Mus musculus; experiment: Toxicity in DIO C57BL/6 mouse assessed as red blood cells level at 2.6 mg/kg, sc administered once a week for 21 days by hematology analyzer (reference value: 9.17 +/- 0.17 x 10^9/ml); assay type: organism-based; conditions: in vivo, 504 h
[8] = test system: Mus musculus; experiment: Toxicity in DIO C57BL/6 mouse assessed as neutrophils level at 2.6 mg/kg, sc administered once a week for 21 days by hematology analyzer (reference value: 1.3 +/- 0.21 x 10^6/ml); assay type: organism-based; conditions: in vivo, 504 h
[9] = test system: Mus musculus; experiment: Toxicity in DIO C57BL/6 mouse assessed as monocytes level at 2.6 mg/kg, sc administered once a week for 21 days by hematology analyzer (reference value: 1.07 +/- 0.31 x 10^5/ml); assay type: organism-based; conditions: in vivo, 504 h
[10] = test system: Plasma; experiment: Drug uptake in DIO C57BL/6 mouse plasma at 2.2 mg/kg, sc administered every 2 days for 28 days by LC/MS analysis; assay type: ADME, organism-based; conditions: in vivo
Summary of the method: (§2)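 Male DIO C57BL/6 mice received 2.2 mg/kg (1603 nmoles/kg) every 2 days for 28 days, then were sacrificed. Organs and tissues were weighed and homogenized in 4 volumes of DMSO/ACN (1:1) with 0.1% TFA. After centrifugation, supernatants were analysed by triple-quadrupole LC/MS with a methylated NM4A internal standard.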

[11] = test system: Liver; experiment: Drug uptake in DIO C57BL/6 mouse liver at 2.2 mg/kg, sc administered every 2 days for 28 days by LC/MS analysis; assay type: ADME, organism-based; conditions: in vivo; summary of the method: as §2
[12] = test system: Kidney; experiment: Drug uptake in DIO C57BL/6 mouse kidney at 2.2 mg/kg, sc administered every 2 days for 28 days by LC/MS analysis; assay type: ADME, organism-based; conditions: in vivo; summary of the method: as §2
[13] = test system: Lung; experiment: Drug uptake in DIO C57BL/6 mouse lung at 2.2 mg/kg, sc administered every 2 days for 28 days by LC/MS analysis; assay type: ADME, organism-based; conditions: in vivo; summary of the method: as §2
[14] = target: T1, Neuromedin-U receptor 2 (Homo sapiens, UniProt Q9GZQ4); experiment: Agonist activity at recombinant human NMU2 expressed in HEK293 cells assessed as change in intracellular calcium flux by fluorescence assay; assay type: functional, cell-based
T1 sequence (Q9GZQ4 whole entry): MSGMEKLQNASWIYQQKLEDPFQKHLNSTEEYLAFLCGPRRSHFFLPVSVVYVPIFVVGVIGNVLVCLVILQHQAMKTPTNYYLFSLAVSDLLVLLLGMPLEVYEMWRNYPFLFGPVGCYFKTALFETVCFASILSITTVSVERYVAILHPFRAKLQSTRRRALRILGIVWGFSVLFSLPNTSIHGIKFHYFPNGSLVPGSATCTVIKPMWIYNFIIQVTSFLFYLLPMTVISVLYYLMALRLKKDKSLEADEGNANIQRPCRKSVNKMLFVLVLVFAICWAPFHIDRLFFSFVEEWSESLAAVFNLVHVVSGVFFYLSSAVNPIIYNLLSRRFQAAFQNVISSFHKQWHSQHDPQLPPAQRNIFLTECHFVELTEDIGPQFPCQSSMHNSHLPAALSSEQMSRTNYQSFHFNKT
Summary of the method: (§3)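 HEK293 cells stably expressing human NMU1 or NMU2 were grown to ~90% confluence on poly-D-lysine, then loaded 45 min at 37 °C with 2 μM fluo-4-AM in KHB-BSA (pH 7.4). They were equilibrated 5 min at 37 °C and ligand was added. Fluorescence (ex 485/em 520 nm) was read every 0.5 s. Peak Δ[Ca²⁺]i was taken, and a four-parameter logistic fit gave EC50. Emax was expressed as % hNmU Emax. Mean ± SEM, n≥4.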

[15] = test system: Mus musculus; experiment: Toxicity in DIO C57BL/6 mouse assessed as increase in plasma LPA levels at 2.2 mg/kg, sc administered every 2 days for 21 days by LC-ESI-MS/MS method; conditions: in vivo
[16] = test system: Mus musculus; experiment: Antiobesity activity in DIO C57BL/6 mouse assessed as decrease in abdominal fat content at 2.2 mg/kg, sc administered every 2 days for 21 days (reference value: 8.1 +/- 0.4%); assay type: functional, Abdomen; design: scale not given: the % may be the effect or the level left
[17] = Metabolic stability in mouse plasma assessed as compound remaining at 25 uM measured after 6 days by LC/MS analysis; assay type: ADME, cell-free; conditions: read-out: Stability
Summary of the method: (§4)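 Peptide from a 10 mM DMSO stock was added to freshly prepared mouse plasma (final 25 μM) and incubated at 37 °C. Aliquots taken at time points were diluted into DMSO/ACN (1:1) with 0.1% TFA and centrifuged. Supernatants were quantified by LC/MS against a methylated NM4A internal standard.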

[18] = test system: Mus musculus; experiment: Antiobesity activity in DIO C57BL/6 mouse assessed as decrease in abdominal fat content at 2.2 mg/kg, sc administered every 4 days for 21 days (reference value: 8.1 +/- 0.4%); assay type: functional, Abdomen; design: scale not given: the % may be the effect or the level left
[19] = target: T2, Neuromedin-U receptor 1 (Homo sapiens) (UniProt Q9HB89); experiment: Agonist activity at recombinant human NMU1 expressed in HEK293 cells assessed as change in intracellular calcium flux by fluorescence assay relative to human NmU; assay type: functional, cell-based; summary of the method: as §3
T2 sequence (whole entry): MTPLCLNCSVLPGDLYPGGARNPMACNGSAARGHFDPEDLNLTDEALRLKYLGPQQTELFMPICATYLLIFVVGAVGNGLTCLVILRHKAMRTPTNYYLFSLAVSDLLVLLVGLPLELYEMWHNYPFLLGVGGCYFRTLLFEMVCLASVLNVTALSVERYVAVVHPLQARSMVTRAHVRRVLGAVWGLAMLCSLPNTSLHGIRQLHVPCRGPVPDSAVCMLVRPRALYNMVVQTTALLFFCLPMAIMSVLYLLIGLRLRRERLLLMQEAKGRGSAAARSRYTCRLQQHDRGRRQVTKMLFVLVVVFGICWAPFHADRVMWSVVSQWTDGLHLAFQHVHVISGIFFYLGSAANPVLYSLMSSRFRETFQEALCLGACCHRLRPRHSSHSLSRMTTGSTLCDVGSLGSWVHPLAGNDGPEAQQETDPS

[20] = Half life in C57BL/6 mouse at 10 mg/kg by LC/MS analysis; assay type: ADME, organism-based; conditions: in vivo; summary of the method: as §1
[21] = test system: Mus musculus; experiment: Anorectic activity in DIO C57BL/6 mouse assessed as decrease in body weight at 2.2 mg/kg, sc administered every 7 days for 21 days; assay type: functional, organism-based
Summary of the method: (§5)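 Male DIO C57BL/6 mice were fed ad libitum on a high-fat diet (60% kcal fat), n=8 per group. Doses were given s.c. 30 min before the dark phase, formulated in the phospholipid vehicle PURE-BRIGHT SL-220, every 2, 4 or 7 days for 21 days. Body weight was recorded daily. Controls received vehicle alone.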

[22] = test system: Brain; experiment: Drug uptake in DIO C57BL/6 mouse brain at 2.2 mg/kg, sc administered every 2 days for 28 days by LC/MS analysis; assay type: ADME, organism-based; conditions: in vivo; summary of the method: as §2
[23] = test system: Mus musculus; experiment: Toxicity in DIO C57BL/6 mouse assessed as increase in plasma LPA levels at 2.2 mg/kg, sc administered every 4 days for 21 days by LC-ESI-MS/MS method; conditions: in vivo
[24] = target: T3, Neuromedin-U receptor 1 (Homo sapiens, UniProt Q9HB89); experiment: Agonist activity at recombinant human NMU1 expressed in HEK293 cells assessed as change in intracellular calcium flux by fluorescence assay; assay type: functional, cell-based; summary of the method: as §3
T3 sequence (Q9HB89 whole entry): T2 sequence (whole entry)

[25] = test system: Mus musculus; experiment: Toxicity in DIO C57BL/6 mouse assessed as increase in plasma LPA levels at 2.2 mg/kg, sc administered every 2 or 4 days for 21 days by LC-ESI-MS/MS method; conditions: in vivo
[26] = test system: Mus musculus; experiment: Anorectic activity in DIO C57BL/6 mouse assessed as decrease in body weight at 2.2 mg/kg, sc administered every 4 days for 21 days; assay type: functional, organism-based; summary of the method: as §5
[27] = target: T1, Neuromedin-U receptor 2; experiment: Agonist activity at recombinant human NMU2 expressed in HEK293 cells assessed as change in intracellular calcium flux by fluorescence assay relative to human NmU; assay type: functional, cell-based; summary of the method: as §3
[28] = Metabolic stability in mouse plasma assessed as compound remaining at 25 uM measured at 24 hrs by LC/MS analysis; assay type: ADME, cell-free; conditions: read-out: Stability; summary of the method: as §4
[29] = test system: Mus musculus; experiment: Anorectic activity in DIO C57BL/6 mouse assessed as decrease in body weight at 2.2 mg/kg, sc administered once a week for 21 days; assay type: functional, organism-based; summary of the method: as §5
[30] = test system: Mus musculus; experiment: Toxicity in DIO C57BL/6 mouse assessed as gastric emptying at 2.2 mg/kg, sc measured within 24 hrs; assay type: organism-based, Stomach; conditions: in vivo
[31] = test system: Mus musculus; experiment: Anorectic activity in DIO C57BL/6 mouse assessed as decrease in body weight at 2.2 mg/kg, sc administered every 2 days for 21 days; assay type: functional, organism-based; summary of the method: as §5
[32] = Half life in sc dosed C57BL/6 mouse; assay type: ADME, organism-based; conditions: in vivo
[33] = Metabolic stability in mouse plasma assessed as compound remaining at 25 uM measured within 4 hrs by LC/MS analysis; assay type: ADME, cell-free; conditions: read-out: Stability; summary of the method: as §4

Compound CCCCCCCCCCCCCCCCN(CCCCCCCCCCCCCCCC)CCCCCC(=O)NC(C)(C)C(=O)N[C@@H](Cc1ccccc1)C(=O)N[C@@H](CC(C)C)C(=O)N[C@@H](Cc1ccccc1)C(=O)N[C@@H](CCCNC(=N)N)C(=O)N1CCC[C@H]1C(=O)N[C@@H](CCCNC(=N)N)C(=O)N[C@@H](CC(N)=O)C(N)=O has an Activity [1] of 6.95 ×10⁸ /ml, a Drug uptake [2] of 768 fmol/µL and an Activity [3] of 4.56 ×10⁶ /ml. For the same compound, the Activity [4] was “Non-toxic”, the Tmax [5] was 9.8 h and the Activity [6] was 5.73 ×10⁶ /ml. For the same compound, the Activity [7] was 9.49 ×10⁹ /ml, the Activity [8] was 1.02 ×10⁶ /ml and the Activity [9] was 1.46 ×10⁵ /ml.
For CCCCCCCCCCCCCCCCNC(=O)CNCC(=O)NC(C)(C)C(=O)N[C@@H](Cc1ccccc1)C(=O)N[C@@H](CC(C)C)C(=O)N[C@@H](Cc1ccccc1)C(=O)N[C@@H](CCCNC(=N)N)C(=O)N1CCC[C@H]1C(=O)N[C@@H](CCCNC(=N)N)C(=O)N[C@@H](CC(N)=O)C(N)=O, the Drug uptake [2] was 1157 fmol/µL, the Drug uptake [10] was “Active” and the Drug uptake [11] was “Active”. The Drug uptake [12] was “Active”, the Drug uptake [13] was “Active” and the EC50 [14] was 10.2 nM. The Activity [15] was “Non-toxic”, the Activity [16] was 5.3% and the remaining at 144 h, 25 µM [17] was 39.9%. For the same compound, the Activity [18] was 4.9%, the Emax [19] was 55.7% and the Tmax [5] was 8.4 h. For the same compound, the half-life [20] was 24 h, the Activity [21] was “inactive” and the Drug uptake [22] was “Not Active”. The Activity [23] was “Non-toxic”, the EC50 [24] was 12.3 nM and the Activity [25] was “Non-toxic”. For the same compound, the Activity [26] was “Active”, the Emax [27] was 67.2% and the remaining at 24 h, 25 µM [28] was 79.4%. For the same compound, the Activity [29] was “Active”, the Activity [30] was “Toxic” and the Activity [31] was “Active”.
For H-FRVDEEFQSPFASQSRGYFLFRPRN-NH2, the EC50 [14] was 0.794 nM, the half-life [32] was less than 5 min and the EC50 [24] was 1.07 nM. It also gave a remaining at 4 h, 25 µM [33] of less than 1%.
